Measurements: ChEMBL document CHEMBL4052826, “Design and Synthesis of Novel Reactive Oxygen Species Inducers for the Treatment of Pancreatic Ductal Adenocarcinoma” (J Med Chem, 2018)
Calls of active or inactive are those of the source. No cut-off for these calls is given here.

Columns and labels:
BXPC-3 = experiment: Cytotoxicity against human BxPC3 cells assessed as decrease in cell proliferation after 72 hrs by MTT assay; type: functional, cell-based; settings: BXPC-3, 72 h
Summary of the method: (§1)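 MTT assay. Cells (3000–8000/well) attached overnight in RPMI1640 with 10% FBS; the GR line was kept with 200 nM gemcitabine. Serial dilutions (30 nM–10 μM for most lines) were applied for 72 h. MTT was added at a final 300 μg/mL for 3 h at 37°C, formazan was dissolved in DMSO and A570 read. Inhibition = (1 − OD treated/OD control) × 100. IC50 given as mean ± SD, three independent experiments.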

PANC-1 = experiment: Cytotoxicity against human PANC1 cells assessed as decrease in cell proliferation after 72 hrs by MTT assay; type: functional, cell-based; settings: PANC-1, 72 h; summary of the method: as §1
MIA PaCa-2 [1] = experiment: Cytotoxicity against human MIAPaCa2 cells assessed as decrease in cell proliferation after 72 hrs by MTT assay; type: functional, cell-based; settings: MIA PaCa-2, 72 h; summary of the method: as §1
MIA PaCa-2 [2] = experiment: Inhibition of mtDNA transcription from HSP2 promoter in human MIAPaCa2 cells after 4 hrs by Bru-seq analysis; type: functional, cell-based
Summary of the method: (§2)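 MIA PaCa-2 cells were seeded at 4×10^6 per 10 cm dish and treated the next day for 4 h, with DMSO as control. Bromouridine (2 mM final) was added for the last 30 min. Total RNA was isolated in TRIZOL, and Bru-labelled RNA was immunocaptured, made into cDNA libraries and deep-sequenced. Read-out was nascent signal across mitochondrial heavy-strand (HSP2) and light-strand (LSP) transcripts.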

MIA PaCa-2 [3] = experiment: Inhibition of mtDNA transcription from LSP promoter in human MIAPaCa2 cells after 4 hrs by Bru-seq analysis; type: functional, cell-based; summary of the method: as §2
[4] = Cytotoxicity against HPDEC assessed as decrease in cell proliferation after 72 hrs by MTT assay; type: cell-based; settings: Homo sapiens; summary of the method: as §1
MIA PaCa-2 [5] = experiment: Cytotoxicity against gemcitabine-resistant human MIAPaCa2 cells assessed as decrease in cell proliferation after 72 hrs by MTT assay; type: functional, cell-based; settings: MIA PaCa-2, 72 h; summary of the method: as §1
[6] = Induction of compound aggregation
MIA PaCa-2 [7] = experiment: Cytotoxicity against human MIAPaCa2 cells assessed as decrease in cell proliferation after 72 hrs in presence of NAC by MTT assay; type: functional, cell-based
Summary of the method: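 MIA PaCa-2 cells were treated for 72 h with compound in the presence of 5 mM NAC. Viability was read by MTT (final 300 μg/mL, 3 h, A570). Mean ± SD of three independent experiments.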

MIA PaCa-2 [8] = experiment: Induction of reactive oxygen species generation in human MIAPaCa2 cells at 1.1 to 10 uM after 24 hrs in presence of NAC by H2DCFDA reactivity assay; type: functional, cell-based
Summary of the method: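 H2DCFDA assay. Trypsinized MIA PaCa-2 cells in suspension were loaded with 20 μM H2DCFDA for 30 min at 37°C, washed and plated at 20,000/well. After 30 min they were treated with compound at 10, 3.3 or 1.1 μM. Fluorescence was read at 493/523 nm over time. DMSO basal and unstained controls were included. NAC pretreatment, where used, was 5 mM for 30 min. Duplicates, three independent experiments.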

[9] = Induction of compound colloidal behavior

| SMILES | IC50 (BXPC-3) | IC50 (PANC-1) | IC50 (MIA PaCa-2 [1]) | also measured |
| --- | --- | --- | --- | --- |
| O=C1C(Nc2cccc(B(O)O)c2)=CC(=O)c2ncncc21 | > 10 µM | 9 µM | > 10 µM |  |
| O=C1C(Nc2ccc(OC(F)(F)F)cc2)=CC(=O)c2ncncc21 | 0.9 µM | 0.9 µM | 1.4 µM |  |
| NS(=O)(=O)c1ccc(NC2=CC(=O)c3ncncc3C2=O)cc1 | > 10 µM | > 10 µM | > 10 µM |  |
| Nc1cccc(C(=O)NCCC[P+](c2ccccc2)(c2ccccc2)c2ccccc2)c1 | > 30 µM | > 30 µM | > 30 µM |  |
| Nc1ccc(-c2ccc(NC3=CC(=O)c4ncncc4C3=O)cc2)cc1 | 3.5 µM | 3.7 µM | 2.5 µM |  |
| COc1ccc(NC2=CC(=O)c3ncncc3C2=O)cc1 | 1.7 µM | 0.8 µM | 1.9 µM |  |
| O=C1C(Nc2ccc(Oc3ccccc3)cc2)=CC(=O)c2ncncc21 | 3.6 µM | 1.8 µM | 3.7 µM |  |
| Nc1ccc(C(=O)NCCC[P+](c2ccccc2)(c2ccccc2)c2ccccc2)cc1 | > 30 µM | > 30 µM | > 30 µM |  |
| NC(=O)c1ccc(NC2=CC(=O)c3ncncc3C2=O)cc1 | > 10 µM | 6.3 µM | 8 µM |  |
| O=C1C=CC(=O)c2ncncc21 | 19.4 µM | 18 µM | 9.4 µM |  |
| COc1ccc(-c2ccc(NC3=CC(=O)c4ncncc4C3=O)cc2)cc1 | 3.5 µM | 2.3 µM | 2.1 µM |  |
| COc1cccc(NC2=CC(=O)c3ncncc3C2=O)c1 | 1.8 µM | 0.6 µM | 1.8 µM |  |
| CC[C@@]1(O)C(=O)OCc2c1cc1n(c2=O)Cc2cc3ccccc3nc2-1 |  |  |  | inhibition (MIA PaCa-2 [2]): inactive; inhibition (MIA PaCa-2 [3]): inactive |
| COc1cc(NC2=CC(=O)c3ncncc3C2=O)cc(OC)c1 | 16.3 µM | 7.2 µM | 7.7 µM |  |
| O=C(NCCC[P+](c1ccccc1)(c1ccccc1)c1ccccc1)c1cccc(NC2=CC(=O)c3ncncc3C2=O)c1 | 21.3 µM | 14.3 µM |  | IC50 [4]: 24.3 µM; IC50 (MIA PaCa-2 [5]): 16.2 µM |
| COc1cc(NC2=CC(=O)c3ncncc3C2=O)cc(OC)c1OC | 1.6 µM | 0.8 µM | 1.5 µM | Activity [6]: Active; Activity (MIA PaCa-2 [7]): inactive; IC50 [4]: 3.2 µM; Activity (MIA PaCa-2 [8]): inactive; IC50 (MIA PaCa-2 [5]): 2 µM; Activity [9]: Active |
| O=C1C(Nc2ccc(-c3ccc(F)cc3)cc2)=CC(=O)c2ncncc21 | 4.4 µM | 3.2 µM | 3.5 µM |  |
| CCOC(=O)c1ccc(NC2=CC(=O)c3ncncc3C2=O)cc1 | 5.9 µM | 1.6 µM | 5.5 µM |  |
| COc1ccc(NC2=CC(=O)c3ncncc3C2=O)cc1OC | 1.5 µM | 0.9 µM | 1.8 µM |  |
| OO |  |  |  | Activity (MIA PaCa-2 [7]): inactive |
| Cc1ccc(-c2ccc(NC3=CC(=O)c4ncncc4C3=O)cc2F)cc1 | 5 µM | 4.8 µM | 4.6 µM |  |
| O=C1C(Nc2ccc(CO)cc2)=CC(=O)c2ncncc21 | 5.7 µM | 1 µM | 3.5 µM |  |
| O=C1C(NCc2ccc(F)cc2)=CC(=O)c2ncncc21 | 1.4 µM | 1 µM | 1.7 µM |  |
| COC(=O)c1ccc(NC2=CC(=O)c3ncncc3C2=O)cc1 | 5.8 µM | 1.1 µM | 2.2 µM |  |
| CCc1ccc(-c2ccc(NC3=CC(=O)c4ncncc4C3=O)cc2)cc1 | 3.1 µM | 1.2 µM | 2 µM |  |
| O=C(NCCC[P+](c1ccccc1)(c1ccccc1)c1ccccc1)c1ccc(NC2=CC(=O)c3ncncc3C2=O)cc1 | 21.5 µM | 11.7 µM | 15.3 µM | IC50 [4]: 18.3 µM; IC50 (MIA PaCa-2 [5]): 17.7 µM |
